Measured values: ChEMBL document CHEMBL1129059, “Antitumor properties of some 2-[(dimethylamino)methyl]phenylgold(III) complexes” (J Med Chem, 1996)
“And” between values parts separate entries of the source, which are not always exact repeats. Equal entries are not always repeated.

Key:
[1] = system: HX62 cell line; test: Compound was tested for in vitro growth inhibition of Ovarian carcinoma cell line panel HX62; type: functional, cell-based, Homo sapiens
Summary of the method: (§1)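 Ovarian lines grown as monolayers in DMEM with 10% FBS, insulin, hydrocortisone and L-glutamine under 6% CO2. Cells were seeded at 3–5 × 10³/well and left to attach overnight. Compounds were freshly dissolved in DMA or water and applied for 96 h in quadruplicate wells. Growth was measured by SRB and reported as IC50.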

[2] = system: A2780; test: Compound was tested for in vitro growth inhibition of Ovarian carcinoma cell line panel A2780-R; type: functional, cell-based, Homo sapiens; summary of the method: as §1
[3] = system: CH1; test: Compound was tested for in vitro growth inhibition of Ovarian carcinoma cell line panel CH1-R; type: functional, cell-based; summary of the method: as §1
[4] = system: HT-1376; test: Compound was tested for in vitro growth inhibition of primary panel tumor cell line HT1376; type: functional, cell-based, Homo sapiens
Summary of the method: (§2)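 Primary-panel lines kept in L15, RPMI 1640 plus pyruvate, or MEM, each with 10% FBS. Cells were seeded at 5×10^4–10^5 cells/mL, preincubated 24 h, then exposed 4 h to 0–200 μg/mL from a 2 mg/mL stock in 10% DMA/PBS. After washout and 72 h further growth, cells were read by SRB. IC50 was the concentration giving 50% survival versus untreated controls.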

[5] = system: SW-620; test: Compound was tested for in vitro growth inhibition of primary panel tumor cell lines SW620; type: functional, cell-based, Homo sapiens; summary of the method: as §2
[6] = system: CH1; test: Compound was tested for in vitro growth inhibition of Ovarian carcinoma cell line panel CH1; type: functional, cell-based; summary of the method: as §1
[7] = system: SK-OV-3; test: Compound was tested for in vitro growth inhibition of primary panel tumor cell line SK-OV-3; type: functional, cell-based, Homo sapiens; summary of the method: as §2
[8] = system: A2780; test: Compound was tested for in vitro growth inhibition of Ovarian carcinoma cell line panel A2780; type: functional, cell-based, Homo sapiens; summary of the method: as §1
[9] = system: ZR-75-1; test: Compound was tested for in vitro growth inhibition of primary panel tumor cell linZR-75-1; type: functional, cell-based, Homo sapiens; summary of the method: as §2
[10] = system: SW 1116; test: Compound was tested for in vitro growth inhibition of primary panel tumor cell line SW1116; type: functional, cell-based, Homo sapiens; summary of the method: as §2
[11] = system: HT-29; test: Compound was tested for in vitro growth inhibition of primary panel tumor cell line HT-29/219; type: functional, cell-based, Homo sapiens; summary of the method: as §2
[12] = system: SK-OV-3; test: Compound was tested for in vitro growth inhibition of Ovarian carcinoma cell line panel SK-OV-3; type: functional, cell-based, Homo sapiens; summary of the method: as §1
[13] = system: Mus musculus; test: Compound was evaluated for antitumor activity (T/C) in HT1376 carcinoma Xenograft, at a dosage 35 mg/kg on day 21; type: functional, organism-based; set-up: dose 35 mg/kg
Summary of the method: (§3)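 Nude mice carrying subcutaneous flank HT1376 fragments; treatment began once tumors were established and palpable, randomized into groups of 6 treated and 10 control mice. Dosing was ip as a suspension in 0.5% carboxymethylcellulose in 0.9% saline on days 0, 7, 14 and 21, at the MTD and two 2-fold dilutions. Tumors were measured on days 0-28. RTV = 100(mean volume at assessment)/(mean start volume); T/C = treated RTV/control RTV.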

[14] = system: Mus musculus; test: Compound was evaluated for antitumor activity (RTV) in HT1376 carcinoma Xenograft, at a dosage 17.5 mg/kg on day 14; type: functional, organism-based; set-up: dose 17.5 mg/kg
Summary of the method: (§4)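 HT1376 tumor fragments implanted subcutaneously in nude mice flanks; mice with established palpable tumors randomized into groups of 6 (controls 10). Compounds given intraperitoneally as suspensions in 0.5% carboxymethylcellulose in 0.9% saline, on days 0, 7, 14 and 21. Tumor dimensions on days 0, 7, 14, 21, 28. RTV = 100(mean tumor volume at assessment)/(mean start volume).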

[15] = system: Mus musculus; test: Compound was evaluated for antitumor activity (RTV) in HT1376 carcinoma Xenograft, at a dosage 8.75 mg/kg on day 28; type: functional, organism-based; set-up: dose 8.75 mg/kg; summary of the method: as §4
[16] = system: Mus musculus; test: Compound was evaluated for antitumor activity (T/C) in HT1376 carcinoma Xenograft, at a dosage 8.75 mg/kg on day 7; type: functional, organism-based; set-up: dose 8.75 mg/kg; summary of the method: as §3
[17] = system: Mus musculus; test: Compound was evaluated for antitumor activity (T/C) in HT1376 carcinoma Xenograft, at a dosage 35 mg/kg on day 28; type: functional, organism-based; set-up: dose 35 mg/kg; summary of the method: as §3
[18] = system: Mus musculus; test: Compound was evaluated for antitumor activity (T/C) in HT1376 carcinoma Xenograft, at a dosage 17.5 mg/kg on day 28; type: functional, organism-based; set-up: dose 17.5 mg/kg
Summary of the method: (§5)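 Subcutaneous HT1376 xenografts in nude mice, 6 per treated group and 10 controls. Intraperitoneal dosing as suspensions in 0.5% carboxymethylcellulose/0.9% saline on days 0, 7, 14, 21; tumors measured weekly to day 28. T/C = RTV of treated group / RTV of untreated control group; significance by t-test at the 5% level.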

[19] = system: Mus musculus; test: Compound was evaluated for antitumor activity (RTV) in HT1376 carcinoma Xenograft, at a dosage 17.5 mg/kg on day 7; type: functional, organism-based; set-up: dose 17.5 mg/kg; summary of the method: as §4
[20] = system: Mus musculus; test: Compound was evaluated for antitumor activity (RTV) in HT1376 carcinoma Xenograft, at a dosage 8.75 mg/kg on day 21; type: functional, organism-based; set-up: dose 8.75 mg/kg; summary of the method: as §4
[21] = system: Mus musculus; test: Compound was evaluated for antitumor activity (RTV) in HT1376 carcinoma Xenograft, at a dosage 35 mg/kg on day 28; type: functional, organism-based; set-up: dose 35 mg/kg; summary of the method: as §4
[22] = system: Mus musculus; test: Compound was evaluated for antitumor activity (T/C) in HT1376 carcinoma Xenograft, at a dosage 17.5 mg/kg on day 7; type: functional, organism-based; set-up: dose 17.5 mg/kg; summary of the method: as §5
[23] = system: Mus musculus; test: Compound was evaluated for antitumor activity (T/C) in HT1376 carcinoma Xenograft, at a dosage 17.5 mg/kg on day 21; type: functional, organism-based; set-up: dose 17.5 mg/kg; summary of the method: as §5
[24] = system: Mus musculus; test: Compound was evaluated for antitumor activity (T/C) in HT1376 carcinoma Xenograft, at a dosage 35 mg/kg on day 14; type: functional, organism-based; set-up: dose 35 mg/kg; summary of the method: as §3
[25] = system: Mus musculus; test: Compound was evaluated for antitumor activity (T/C) in HT1376 carcinoma Xenograft, at a dosage 8.75 mg/kg on day 28; type: functional, organism-based; set-up: dose 8.75 mg/kg; summary of the method: as §3
[26] = system: Mus musculus; test: Compound was evaluated for antitumor activity (T/C) in HT1376 carcinoma Xenograft, at a dosage 17.5 mg/kg on day 14; type: functional, organism-based; set-up: dose 17.5 mg/kg; summary of the method: as §5
[27] = system: Mus musculus; test: Compound was evaluated for antitumor activity (T/C) in HT1376 carcinoma Xenograft, at a dosage 8.75 mg/kg on day 14; type: functional, organism-based; set-up: dose 8.75 mg/kg; summary of the method: as §3
[28] = system: Mus musculus; test: Compound was evaluated for antitumor activity (RTV) in HT1376 carcinoma Xenograft, at a dosage 8.75 mg/kg on day 14; type: functional, organism-based; set-up: dose 8.75 mg/kg; summary of the method: as §4
[29] = Range is evaluated. (Highest IC50/Lowest IC50); type: functional
[30] = system: Mus musculus; test: Compound was evaluated for antitumor activity (RTV) in HT1376 carcinoma Xenograft, at a dosage 35 mg/kg on day 21; type: functional, organism-based; set-up: dose 35 mg/kg; summary of the method: as §4
[31] = system: Mus musculus; test: Compound was evaluated for antitumor activity (T/C) in HT1376 carcinoma Xenograft, at a dosage 35 mg/kg on day 7; type: functional, organism-based; set-up: dose 35 mg/kg; summary of the method: as §3
[32] = system: Mus musculus; test: Compound was evaluated for antitumor activity (RTV) in HT1376 carcinoma Xenograft, at a dosage 35 mg/kg on day 7; type: functional, organism-based; set-up: dose 35 mg/kg; summary of the method: as §4
[33] = system: Mus musculus; test: Compound was evaluated for antitumor activity (RTV) in HT1376 carcinoma Xenograft, at a dosage 17.5 mg/kg on day 28; type: functional, organism-based; set-up: dose 17.5 mg/kg; summary of the method: as §4
[34] = system: Mus musculus; test: Compound was evaluated for antitumor activity (RTV) in HT1376 carcinoma Xenograft, at a dosage 17.5 mg/kg on day 21; type: functional, organism-based; set-up: dose 17.5 mg/kg; summary of the method: as §4
[35] = system: Mus musculus; test: Compound was evaluated for antitumor activity (RTV) in HT1376 carcinoma Xenograft, at a dosage 8.75 mg/kg on day 7; type: functional, organism-based; set-up: dose 8.75 mg/kg; summary of the method: as §4
[36] = system: Mus musculus; test: Compound was evaluated for antitumor activity (RTV) in HT1376 carcinoma Xenograft, at a dosage 35 mg/kg on day 14; type: functional, organism-based; set-up: dose 35 mg/kg; summary of the method: as §4
[37] = system: Mus musculus; test: Compound was evaluated for antitumor activity (T/C) in HT1376 carcinoma Xenograft, at a dosage 8.75 mg/kg on day 21; type: functional, organism-based; set-up: dose 8.75 mg/kg; summary of the method: as §3
[38] = Solubility at 25 degrees Celsius in water; type: physicochemical; details: buffer
Summary of the method: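 5–10 mg sample was tumbled in 5.0 mL water at 25 °C for 24 h and filtered. The solution was diluted as needed and gold was quantified with 1 ppm indium as internal standard.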

[39] = Solubility at 25 degrees Celsius in 1-Octanol; type: physicochemical
Summary of the method: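 A sample was tumbled in 1-octanol at 25 °C for 24 h and filtered. An aliquot was evaporated and the residue taken up in dilute aqua regia. Gold content was determined as for the aqueous samples, with indium as internal standard.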

[40] = system: ZR-75-1; test: Compound was tested for in vitro growth inhibition of primary panel tumor cell line ZR-75-1; type: functional, cell-based, Homo sapiens; summary of the method: as §2
[41] = system: SK-OV-3; test: Compound was tested for in vitro growth inhibition of primary panel tumor cell lines SK-OV-3; type: functional, cell-based, Homo sapiens; summary of the method: as §2

Work on CISPLATIN yielded an IC50 [1] of 18 µM, an IC50 [2] of 10 µM and an IC50 [3] of 0.56 µM. The IC50 [4] was 23 µM, the IC50 [5] was 167 µM and the IC50 [6] was 0.12 µM. For the same substance, the IC50 [7] was 23 µM, the IC50 [8] was 1.2 µM and the IC50 [9] was 27 µM. It also gave an IC50 [10] of 163 µM, an IC50 [11] of 17 µM and an IC50 [12] of 5.2 µM.
In the case of “Malonato[2-(dimethylamino)methyl]phenyl-C,N]gold-(III)”, the T/C [13] is reported as 0.58, the RTV [14] is reported as 451 and the RTV [15] is reported as 1230. It also gave a T/C [16] of 1, a T/C [17] of 0.77 and a T/C [18] of 0.76. For the same substance, the RTV [19] was 266, the RTV [20] was 894 and the RTV [21] was 816. It also gave a T/C [22] of 1.01, a T/C [23] of 0.83 and a T/C [24] of 0.57. The T/C [25] was 1.17, the T/C [26] was 0.88 and the T/C [27] was 1. The RTV [28] was 513, the Range [29] was 7.3 and 11.1 and the RTV [30] was 488. It also gave a T/C [31] of 0.8, an RTV [32] of 210 and an RTV [33] of 802. For the same substance, the RTV [34] was 699, the RTV [35] was 264 and the RTV [36] was 292. For the same substance, the T/C [37] was 1.06.
Work on “Acetato[2-(dimethylamino)methyl]phenyl-C,N]gold-(III)” yielded a Solubility [38] of over 5.23 mM, an IC50 [1] of 34 µM and an IC50 [2] of 35 µM. It also gave an IC50 [3] of 12 µM, a Solubility [39] of over 5.28 mM and an IC50 [4] of 13 µM. It also gave an IC50 [40] of 45 µM, an IC50 [5] of 281 µM and an IC50 [6] of 11 µM. The IC50 [8] was 3.5 µM, the IC50 [41] was 13 µM and the IC50 [10] was 238 µM. It also gave an IC50 [11] of 67 µM and an IC50 [12] of 107 µM.
